Source: ChEMBL document CHEMBL1255265, “Linezolid and tiamulin cross-resistance in Staphylococcus aureus mediated by point mutations in the peptidyl transferase center” (2008)
Converted amounts (≈) assume the structure as drawn.

Assays:
Escherichia coli [1] = test: Antimicrobial activity wild type Escherichia coli SQ110 by agar dilution method; assay type: functional
Escherichia coli [2] = test: Antimicrobial activity wild type Escherichia coli SQ110 by agar dilution method in presence of 16 ug/ml polymyxin B nonapeptide; assay type: functional
Method in brief: (§1)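 MIC by agar dilution following BSAC guidelines in Mueller-Hinton medium. For E. coli, the medium was supplemented with 16 μg/ml polymyxin B nonapeptide to permeabilize the gram-negative envelope.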

Escherichia coli [3] = test: Antimicrobial activity against Escherichia coli KM55-68 harboring G2576U mutation in 23S rRNA by agar dilution method in presence of 16 ug/ml polymyxin B nonapeptide; assay type: functional; method in brief: as §1
Escherichia coli [4] = test: Antimicrobial activity against Escherichia coli KM74 harboring U2500A mutation in 23S rRNA by agar dilution method in presence of 16 ug/ml polymyxin B nonapeptide; assay type: functional; method in brief: as §1
Escherichia coli [5] = test: Antimicrobial activity against Escherichia coli KM75-84 harboring Gly153Arg mutation in rplC gene by agar dilution method in presence of 16 ug/ml polymyxin B nonapeptide; assay type: functional; method in brief: as §1
Escherichia coli [6] = test: Antimicrobial activity against Escherichia coli KM85-86 harboring Lys157Gln mutation in rplC gene by agar dilution method in presence of 16 ug/ml polymyxin B nonapeptide; assay type: functional; method in brief: as §1
Escherichia coli [7] = test: Antimicrobial activity against Escherichia coli KM87-88 harboring Arg141Ser mutation in rplC gene by agar dilution method in presence of 16 ug/ml polymyxin B nonapeptide; assay type: functional; method in brief: as §1
Escherichia coli [8] = test: Antimicrobial activity against Escherichia coli KM89-94 harboring G2576U mutation in 23S rRNA by agar dilution method in presence of 16 ug/ml polymyxin B nonapeptide; assay type: functional; method in brief: as §1
Staphylococcus aureus [9] = test: Antimicrobial activity against Staphylococcus aureus KM187+198 harboring G2576U mutation in 23S rRNA by agar dilution method; assay type: functional
Method in brief: (§2)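 S. aureus MICs were determined by agar dilution per BSAC guidelines in Mueller-Hinton medium, without supplement.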

Staphylococcus aureus [10] = test: Antimicrobial activity against Staphylococcus aureus NRS119 clinical isolate harboring G2576U mutation in 23S rRNA by agar dilution method; assay type: functional; method in brief: as §2
Staphylococcus aureus [11] = test: Antimicrobial activity against Staphylococcus aureus NRS120 clinical isolate harboring G2576U mutation in 23S rRNA by agar dilution method; assay type: functional; method in brief: as §2
Staphylococcus aureus [12] = test: Antimicrobial activity against Staphylococcus aureus NRS121 clinical isolate harboring G2576U mutation in 23S rRNA by agar dilution method; assay type: functional; method in brief: as §2
Escherichia coli [13] = test: Antimicrobial activity against Escherichia coli KM69-73 harboring G2447U mutation in 23S rRNA by agar dilution method in presence of 16 ug/ml polymyxin B nonapeptide
Escherichia coli [14] = test: Antimicrobial activity against tiamulin resistant Escherichia coli SQ110 by agar dilution method; assay type: functional
Staphylococcus aureus [15] = test: Antimicrobial activity against wild type Staphylococcus aureus RN4220 measured after 2 days of subculturing by agar dilution method; assay type: functional; conditions: RN4220, 48 h
Method in brief: (§3)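 Resistant mutants were selected by serial subculture in Mueller-Hinton medium containing antibiotic, and time to emergence of resistance was recorded. MICs were determined by agar dilution per BSAC guidelines.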

Staphylococcus aureus [16] = test: Antimicrobial activity against mutS-expressing Staphylococcus aureus RN4220 measured after 1 day of subculturing by agar dilution method; assay type: functional; conditions: RN4220, 24 h; method in brief: as §3
Staphylococcus aureus [17] = test: Antimicrobial activity against tiamulin resistant Staphylococcus aureus 8325-4 after 1 day of subculturing by agar dilution method; assay type: functional; conditions: 8325-4, 24 h; method in brief: as §3
Staphylococcus aureus [18] = test: Antimicrobial activity against Staphylococcus aureus KM164-165 harboring Gly155Arg mutation in rplC gene by agar dilution method; assay type: functional; method in brief: as §2
Staphylococcus aureus [19] = test: Antimicrobial activity against Staphylococcus aureus KM166-167 harboring Ser158Leu mutation in rplC gene by agar dilution method; assay type: functional; method in brief: as §2
Staphylococcus aureus [20] = test: Antimicrobial activity against Staphylococcus aureus RN4220 by agar dilution method; assay type: functional; method in brief: as §2
Staphylococcus aureus [21] = test: Antimicrobial activity against Staphylococcus aureus KM168 harboring Arg149Ser mutation in rplC gene by agar dilution method; assay type: functional; method in brief: as §2

Row | SMILES | MIC (Escherichia coli [2]) [µg/mL] | MIC (Escherichia coli [3]) [µg/mL] | MIC (Escherichia coli [4]) [µg/mL] | MIC (Escherichia coli [5]) [µg/mL] | MIC (Escherichia coli [6]) [µg/mL] | MIC (Escherichia coli [7]) [µg/mL] | MIC (Escherichia coli [8]) [µg/mL] | MIC (Staphylococcus aureus [9]) [µg/mL] | MIC (Staphylococcus aureus [10]) [µg/mL] | MIC (Staphylococcus aureus [11]) [µg/mL] | MIC (Staphylococcus aureus [12]) [µg/mL] | MIC (Escherichia coli [13]) [µg/mL] | further results
1 | CC(=O)NC[C@H]1CN(c2ccc(N3CCOCC3)c(F)c2)C(=O)O1 [LINEZOLID] | 16 | 64 | 64 | 16 | 16 | 16 | 64 | 64 (≈ 190 µM) | 64 (≈ 190 µM) | 64 (≈ 190 µM) | 64 (≈ 190 µM) | 64 | MIC (Escherichia coli [1]): 256 µg/mL (≈ 759 µM)
2 | C=C[C@]1(C)C[C@@H](OC(=O)CSCCN(CC)CC)[C@]2(C)[C@H](C)CC[C@]3(CCC(=O)[C@H]32)[C@@H](C)[C@@H]1O [TIAMULIN] | 8 | 64 | 64 | 32 | 32 | 64 | 64 | 16 (≈ 32.4 µM) | 32 (≈ 64.8 µM) | 32 (≈ 64.8 µM) | 32 (≈ 64.8 µM) | 64 | MIC (Escherichia coli [14]): 128 µg/mL (≈ 259 µM); MIC (Staphylococcus aureus [15]): 1 µg/mL (≈ 2.03 µM); MIC (Staphylococcus aureus [16]): 2 µg/mL (≈ 4.05 µM); MIC (Staphylococcus aureus [17]): 1 µg/mL (≈ 2.03 µM); MIC (Staphylococcus aureus [18]): 8 µg/mL (≈ 16.2 µM); MIC (Staphylococcus aureus [19]): 16 µg/mL (≈ 32.4 µM); MIC (Staphylococcus aureus [20]): 1 µg/mL (≈ 2.03 µM); MIC (Staphylococcus aureus [21]): 8 µg/mL (≈ 16.2 µM)
